Screens deposited in PubChem by SRMLSC.
H69AR growth 86K: proliferation blockers of H69AR lung cancer cells, primary screen, cell-based, human, 86K library. H69AR lung tumor viability, ATP luminescence, 72 h; stronger effect = lower value. viability, % at 10 µM. 85,000 tested, 6% active;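 active = viability at or below 40%; inactive = viability above 40%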;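 note: multidrug resistant small cell line overexpressing MRP-1 efflux transporter; 100% = mean luminescence of untreated control wells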
Fibroblast inh: antiproliferative effect on LL 47 fibroblasts – human, LL 47 cells, CellTiter-Glo luminescence, primary screen; LL 47 human lung fibroblast viability, ATP luminescence; stronger effect = lower value; viability, % at 10 µM; 85,000 tested, 1.1% active; AID 719, 2007;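 active = viability at or below 50% in the single dose screen; inactive = viability above 50%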;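 note: compound exposure lasted 72 h before the ATP readout; 100% = median luminescence of untreated cell-only wells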
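Benchmarks: Cell-only wells, no compound | Test system: LL 47 human lung fibroblasts, passage 12 or lower | Input: 1,150 cells/well | Measured by: CellTiter-Glo luminescence measuring cellular ATP | Medium: IMEM, 15% FBS supplement | Schedule: Overnight attachment after seeding, then 72 h compound exposure at 37 °C | Doses: Compound addition at 0.1% DMSO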
HCT116 bCat-KO: primary screen for growth suppressors in beta-catenin knockout HCT116 cells (colon tumor, human); HCT116 beta-catenin knockout viability, CellTiter-Glo, 60 h; stronger effect = lower value; viability, % at 10 µM; 140,000 tested, 1.5% active; AID 818, 2007;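 active = viability at or under a set limit, the compound median less 4 SD, cut at about 6% in these data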;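 note: 0% = Hyamine 1622 control at 20 µM and 100% = untreated cell control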
PTEN del growth: growth suppression of PTEN-null HCT116, primary screen, cell-based, CellTiter-Glo; HCT116 PTEN-null viability, 60 h; stronger effect = lower value; viability, % at 10 µM; 140,000 tested, 1.2% active; AID 827, 2007;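 active = viability at or below a set limit, 4 SD under the median of all tested compounds, cut at about 3.7% in these data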;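 note: PTEN knockout HCT116 line with beta catenin targeted HCT116 as companion control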
HUVEC prolif 384: inhibitors of HUVEC proliferation, primary screen, cell-based, 384-well; viability, % at 10 µM (by protocol); 86,000 tested, 1.1% active; CellTiter-Glo luminescence, 72 h; stronger effect = lower value;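 active = viability at or below 30%; inactive = viability above 30%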;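 note: 100% = median luminescence of DMSO-only cell control wells on each plate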
Starred values were filed as active, the others as inactive; x = not tested or not shown. The full list was thinned out, with hits kept by preference.

SMILES	H69AR growth 86K	Fibroblast inh	HCT116 bCat-KO	PTEN del growth	HUVEC prolif 384
CC12CCC(C(=O)N(c3ccccn3)c3ccccn3)(OC1=O)C2(C)C (configuration not stated)	87	101	89	91	94
CC(C)(C)c1ccc(Cn2nnc3c(=O)[nH]c(C4CCN(C(=O)Cc5cccs5)CC4)nc32)cc1	51	89	16	17	41
O=C(CC(SCCO)c1ccc(F)cc1)c1ccco1 (configuration not stated)	x	x	4.0*	2.5*	x
CC(C)(C)C(=O)[C@@H]1[C@@H]2C(=O)N(Cc3ccccc3)C(=O)[C@@H]2[C@H]2c3ccccc3C=CN12	34*	101	89	91	105
CCCCn1c(=O)[nH]c(=O)c2c1nc(-c1ccc(-c3ccccc3Br)o1)n2CCOC	47	39*	34	41	44
C=CCn1c(C)cc(C(=O)CSc2nnc(NCc3ccccc3)s2)c1C	25*	53	21	37	58
COc1ccc(NS(=O)(=O)c2ccc(NS(=O)(=O)c3ccc(SC)cc3)cc2)c(OC)c1	55	101	90	x	85
C=CCn1c(N)c(C(=O)NCC2CCCO2)c2nc3ccccc3nc21 (configuration not stated)	68	96	62	66	63
Cc1ccc(-n2nc(C)c(C3C(C#N)=C(N)OC4=C3C(=O)CC(C)(C)C4)c2Cl)cc1 (configuration not stated)	24*	80	x	x	63
O=C(CSc1nnc(-c2ccco2)n1-c1ccccc1)N1CCc2ccccc21	78	102	x	x	88
c1ccc(-c2nnc3sc(-c4cc5ccccc5o4)nn23)cc1	32*	111	99	108	65
CC(C)Oc1ccc(/C(O)=C2/C(=O)C(=O)N(CCN(C)C)C2c2cccs2)cc1 (configuration not stated)	x	x	93	100	x
Cc1cccc(N(C(=O)C(F)(F)F)C(C(=O)NC2CCCCC2)c2cccs2)c1 (configuration not stated)	x	x	87	90	x
Cc1ccc(-c2nnn(CC(=O)N(CC(=O)NC3CCCC3)c3ccc(F)c(Cl)c3)n2)o1	7.8*	83	73	63	52
COCCCNCCOCCOc1ccc(Cl)cc1C(C)(C)C	x	x	0.9*	1.1*	x
CCOC(=O)Nc1nnc(-c2ccc(OC)c(OC)c2)s1	85	99	89	92	95
Cc1ccc(Cn2ccc(NC(=O)c3c(-c4ccccc4Cl)noc3C)n2)cc1	98	105	99	96	93
CC1=C/C(=N\OS(=O)(=O)c2ccccc2)C(C)=CC1=O	x	x	1.8*	1.7*	x
CCOC(=O)c1cc2oc(C(c3nnnn3C3CCCCC3)N3CCOCC3)cc2[nH]1 (configuration not stated)	9.8*	94	38	34	75
N#Cc1cc([N+](=O)[O-])cnc1Nc1ccccc1	x	x	101	99	x
COCc1c(C(=O)OCC(=O)NCCN2C(=O)CSC2=O)oc2ccccc12	x	x	98	87	x
O=C(N/N=C\c1ccc(CNS(=O)(=O)c2ccccc2)o1)C(=O)Nc1ccc(F)cc1	x	x	81	86	x
CCn1ncc(/C=N/NC(=O)c2cc(Cl)ccc2OC)c1C	x	x	92	98	x
CCOC(=O)N1CCN(C(=O)c2ccc3c(=O)n(CCC4=CCCCC4)c(=S)[nH]c3c2)CC1	43	91	62	48	78
O=C(Nc1ccc(N2CCN(C(=O)c3ccco3)CC2)cc1)c1cccc(F)c1	30*	99	54	50	82
SMILES	H69AR growth 86K	Fibroblast inh	HCT116 bCat-KO	PTEN del growth	HUVEC prolif 384
Cc1ccccc1CS(=O)(=O)c1nnc([C@H](Cc2ccccc2)NC(=O)OC(C)(C)C)o1	1.2*	5.5*	3.5*	2.8*	62
Cc1ccc(C)c(NC(=O)c2ccccc2O)c1	19*	97	82	81	81
O=c1ccc(NS(=O)(=O)c2ccccc2)cn1Cc1ccc(Cl)c(Cl)c1	x	x	78	88	x
CC(=O)OCC(=O)[C@H]1CC[C@H]2[C@@H]3CCC4=CC(=O)CC[C@]4(C)[C@H]3CC[C@]12C	78	93	81	88	54
COc1ccc(NC(=O)COC(=O)c2c3c(nc4ccccc24)CCCC3)cc1Cl	x	x	11	13	x
CCOc1cccc(C(=O)Nc2cccc(-c3nnc(-c4ccccc4)o3)c2)c1	15*	87	57	34	47
O=C(Nc1ccc2nc3n(c(=O)c2c1)CCCC3)c1cc([N+](=O)[O-])ccc1F	x	x	2.5*	10	x
COCCn1c(=NC(=O)c2nc3ccccc3s2)sc2cc(S(C)(=O)=O)ccc21	x	x	80	75	x
COc1cc(C(=O)Nc2cccc(-c3nc4cc(C)cc(C)c4o3)c2)cc(OC)c1OC	x	x	98	90	x
Cc1ccc(S(=O)(=O)Nc2ccccc2-c2ccccc2NS(=O)(=O)c2ccc(C)cc2)cc1	x	x	76	76	x
CCOC(=O)n1n[n+]([O-])c2ccccc21	x	x	86	79	x
CN1CCCN(C(c2ccccc2)c2ccc(Cl)cc2)CC1 (configuration not stated)	25*	65	17	16	77
CCOC(=O)C(=Cc1cc(=O)c(OC)co1)C(=O)OCC	x	x	1.9*	1.4*	x
Cc1ccc(CNC(=O)CCSCCC(=O)NCc2ccc(C)cc2)cc1	101	100	95	103	92
O=C(NNC(=O)C(c1ccccc1)c1ccccc1)c1ccccn1	x	x	4.8*	6	x
COc1cccc(-c2cc(C(F)(F)F)n3ncc(C(=O)NCC4CCCO4)c3n2)c1 (configuration not stated)	60	104	76	77	70
CCn1c(SCc2c(Cl)cccc2Cl)nnc1-c1nn(-c2ccccc2)ccc1=O	x	x	98	86	x
CCn1ncc(C2=NOC(C(=O)Nc3c(C)n(C)n(-c4ccccc4)c3=O)C2)c1C (configuration not stated)	98	101	103	101	49
Cc1cc(C)c(OCCNC(=O)c2ccccc2Sc2ccccc2C#N)c(C)c1	x	x	42	45	x
COc1nnc(-c2ccc(N3CCOCC3)c(NC(=O)C3CCCCC3)c2)c2ccccc12	x	x	88	91	x
Cc1ccc(C(=O)n2c(-c3ccccc3)cnc2SCC(=O)Nc2ccc(C)cc2C)cc1	x	x	80	83	x
Cc1ccc(-n2nc(C)c3c(C)c(CCC(=O)NCc4ccccc4)c(C)nc32)cc1	32*	77	77	78	66
Cc1ccc(-c2nnc(N3CCN(C(=O)CSc4ncn[nH]4)CC3)c3ccccc23)cc1	76	2.9*	41	47	105
O=C(CSc1nnc2c3ccccc3c3ccccc3c2n1)Nc1ccccc1	x	x	38	35	x
Cn1nc(-c2ccc(Cl)cc2)c2cc(C(=O)NCCCN3CCCC3)sc21	0.9*	14*	1.5*	1.7*	1.7*
O=C(CSc1nnc(-c2cccs2)n1-c1ccccc1)N1CCc2ccccc21	16*	x	x	x	95
CCN(CCNC(=O)C1CCCN(Cc2nc(-c3ccc(OC)cc3)oc2C)C1)c1ccccc1 (configuration not stated)	32*	x	13	13	4.7*
CCOC(=O)CSC1=C(C#N)C(c2ccc3c(c2)OCO3)CC(=O)N1 (configuration not stated)	23*	79	51	49	69
COc1ccc(C(=S)N2CCOCC2)cc1OS(=O)(=O)c1ccccc1[N+](=O)[O-]	x	x	66	82	x
